Experimental data as given in ChEMBL document CHEMBL4725241, “Discovery of BMS-986235/LAR-1219: A Potent Formyl Peptide Receptor 2 (FPR2) Selective Agonist for the Prevention of Heart Failure” (J Med Chem, 2020).
Activity calls are given as the source filed them. The calls are words filed in the database; no cut-off is given here.

Key:
[1] = Volume of distribution at steady state in cynomolgus monkey at 1 mg/kg, iv by LC-MS/MS analysis; assay type: ADME, organism-based, Macaca fascicularis; conditions: in vivo, read-out: Vdss
Procedure, shortened: (§1)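 Male animals received intravenous solution in DMSO/PEG400/saline (5/47.5/47.5). EDTA plasma was extracted with methanol/acetonitrile (1:1) plus internal standard and quantified by LC-MS/MS. AUC0-inf was calculated by the trapezoidal rule with terminal-phase kel extrapolation.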

Mus musculus = assay: Antiinflammatory activity in mouse assessed as increase in LPS-induced IL-10 expression at 0.3 mg/kg, po
[2] = Clearance in human liver microsome at 0.1 umol/l and measured for 60 mins by LC-MS/MS analysis; assay type: ADME; conditions: microsomes, 1 h, 0.1 µM, dose 0.1 µmol/L
Procedure, shortened: (§2)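 Liver microsomes (1 mg protein/mL final) with an NADPH regenerating system were preincubated 5 min at 37°C, then given 0.1 µmol/L compound. Samples were taken at 0-60 min, quenched in methanol/acetonitrile with internal standard, and analysed by LC-MS/MS. Runs were in triplicate. kel came from 5-30 min points. CLint = kel/protein concentration (mL/min/mg protein).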

[3] = Volume of distribution at steady state in Crl:CD1(ICR) mouse at 0.5 mg/kg, iv by LC-MS/MS analysis; assay type: ADME, organism-based; conditions: in vivo, read-out: Vdss; procedure, shortened: as §1
[4] = Cmax in Crl:CD(SD) rat at 1 mg/kg, po by LC-MS/MS analysis; assay type: ADME, organism-based; parameters: route oral, dose 1 mg/kg; conditions: in vivo
Procedure, shortened: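 Male animals dosed orally with a suspension in 0.5% MC. Blood was taken into EDTA 2K capillaries and plasma was stored frozen. Plasma was mixed with methanol/acetonitrile (1:1) plus internal standard, centrifuged, and drug was measured by LC-MS/MS. AUC0-inf was obtained by the trapezoidal rule, extrapolated with kel from the terminal phase. t1/2 = ln2/kel.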

[5] = Volume of distribution at steady state in Beagle dog at 1 mg/kg, iv by LC-MS/MS analysis; assay type: ADME, organism-based, Canis lupus familiaris; conditions: in vivo, read-out: Vdss; procedure, shortened: as §1
Cytochrome P450 3A4 = Cytochrome P450 3A4 (Homo sapiens, UniProt P08684); assay: Inhibition of recombinant human CYP3A4; assay type: ADME
Chain of Cytochrome P450 3A4 (P08684 whole entry): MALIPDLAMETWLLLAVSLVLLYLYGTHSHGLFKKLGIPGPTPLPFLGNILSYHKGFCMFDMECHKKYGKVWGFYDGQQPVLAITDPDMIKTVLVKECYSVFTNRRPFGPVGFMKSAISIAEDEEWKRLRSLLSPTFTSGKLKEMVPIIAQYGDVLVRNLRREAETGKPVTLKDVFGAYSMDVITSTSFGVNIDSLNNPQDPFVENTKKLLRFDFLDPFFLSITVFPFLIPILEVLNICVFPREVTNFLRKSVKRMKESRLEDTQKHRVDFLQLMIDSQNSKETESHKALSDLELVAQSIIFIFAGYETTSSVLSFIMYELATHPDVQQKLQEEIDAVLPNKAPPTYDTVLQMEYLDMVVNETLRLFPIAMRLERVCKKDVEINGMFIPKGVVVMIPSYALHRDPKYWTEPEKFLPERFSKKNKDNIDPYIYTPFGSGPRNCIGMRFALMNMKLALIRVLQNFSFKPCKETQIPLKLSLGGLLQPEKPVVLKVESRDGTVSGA

fMet-Leu-Phe receptor = target: T1, fMet-Leu-Phe receptor (Homo sapiens, UniProt P21462); assay: Agonist activity at human FPR1 expressed in HEK 293 cells co-expressing Galpha15 measured every 1.5 sec for 80 sec by Fluo-4 NW staining based scanning fluorometric method; assay type: cell-based, HEK293
T1 sequence (P21462 whole entry): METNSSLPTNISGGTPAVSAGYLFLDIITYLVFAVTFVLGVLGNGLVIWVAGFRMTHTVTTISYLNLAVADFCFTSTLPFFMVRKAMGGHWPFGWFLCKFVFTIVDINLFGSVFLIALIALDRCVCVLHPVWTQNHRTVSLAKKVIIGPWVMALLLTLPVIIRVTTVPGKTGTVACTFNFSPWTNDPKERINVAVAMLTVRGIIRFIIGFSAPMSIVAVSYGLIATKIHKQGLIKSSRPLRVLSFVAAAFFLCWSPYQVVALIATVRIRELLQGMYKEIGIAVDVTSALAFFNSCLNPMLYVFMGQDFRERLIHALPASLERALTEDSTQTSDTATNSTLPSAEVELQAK

[6] = Clearance in rat liver microsome at 0.1 umol/l and measured for 60 mins by LC-MS/MS analysis; assay type: ADME; conditions: microsomes, 1 h, 0.1 µM, dose 0.1 µmol/L; procedure, shortened: as §2
[7] = Clearance in monkey liver microsome at 0.1 umol/l and measured for 60 mins by LC-MS/MS analysis; assay type: ADME, Macaca mulatta; conditions: rhesus monkey, microsomes, 1 h, 0.1 µM, dose 0.1 µmol/L; procedure, shortened: as §2

Vd [1]: 1.2 L/kg
CLH [2]: 0.0033 mL/min/mg
Vd [3]: 3.5 L/kg
Cmax [4]: 240 nM
Vd [5]: 0.98 L/kg
IC50 (Cytochrome P450 3A4): > 20 µM
EC50 (fMet-Leu-Phe receptor): 2800 nM
CLH [6]: 0.021 mL/min/mg
CLH [7]: 0.03 mL/min/mg
SMILES: COc1cc(F)c([C@@H]2CNC(=O)[C@H]2NC(=O)Nc2ccccc2)c(F)c1 [BMS-986235]
Activity (Mus musculus): Active
